Among the data in ChEMBL document CHEMBL2021795, “Novel epigallocatechin gallate (EGCG) analogs activate AMP-activated protein kinase pathway and target cancer stem cells” (2012) are fold change (FC), Activity and inhibition values, retold here.

Activity calls are given as the source filed them. The calls are words filed in the database; no cut-off is given here.

Test [1] relates to MDA-MB-231. As to the kind of experiment: Induction of AMPKalpha phosphorylation at T172 residue in human MDA-MB-231 cells at 10 mM after 3 hrs by Western blotting analysis relative to control. Type of test: cell-based. The gist of the method:
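MDA-MB-231 human breast cancer cells grown in DMEM/F12 (1:1) with 10% FBS, penicillin and streptomycin at 37°C, 5% CO2. Treated for 3 h, then whole-cell extracts separated by SDS–PAGE, blotted to nitrocellulose and detected by ECL. Phospho-AMPKα (T172) band normalized to β-actin.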

In test [2] the test system is MDA-MB-231. As to the kind of experiment: Antiproliferative activity against human MDA-MB-231 cells at 1 to 20 mM after 24 hrs by MTT assay. Type of test: functional, cell-based. The gist of the method:
(§1)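 MDA-MB-231 cells were grown in 96-well plates to 70–80% confluency. Compounds or metformin were added for 24 h at 37°C, then MTT read-out. Samples were run in triplicate in three independent experiments. Data are mean ± SD, expressed as percent of untreated control (100%).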

Test [3] has as its system MDA-MB-231. As to the kind of experiment: Inhibition of mammosphere formation in human MDA-MB-231 cells at 5 mM after 7 days by inverted phase-contrast microscopy. It is filed as functional. The note with it: MDA-MB-231, 168 h. The gist of the method: (§2)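 Single MDA-MB-231 cells were seeded at 1,000 cells/well in ultra-low-attachment 6-well plates. Sphere medium was DMEM/F12 1:1 with B-27, N-2 and penicillin/streptomycin, topped up every 3–4 days. Cells were exposed to compounds or metformin for 7 days. Spheres were collected by centrifugation (300 g, 5 min) and counted under an inverted phase-contrast microscope. Mean of three experiments.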

Test [4] concerns MDA-MB-231. As to the kind of experiment: Inhibition of mammosphere formation in human MDA-MB-231 cells at 10 mM after 7 days by inverted phase-contrast microscopy. It is filed as functional. To be noted: MDA-MB-231, 168 h. The procedure, abridged:
as §2

Test [5] concerns MDA-MB-231. As to the kind of experiment: Induction of AMPKalpha phosphorylation at T172 residue in human MDA-MB-231 cells at 20 uM after 3 hrs by Western blotting analysis relative to control. It is filed as cell-based. The procedure, abridged: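 MDA-MB-231 cells in DMEM/F12 (1:1) with 10% FBS at 37°C, 5% CO2. Compounds were given at 20 μM, metformin at 10 mM, for 3 h. Whole-cell lysates were run on SDS–PAGE, blotted to nitrocellulose and probed for phospho-AMPKα (T172), with ECL detection. Phospho-AMPKα was normalized to β-actin.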

Test [6] deals with MDA-MB-231. As to the kind of experiment: Antiproliferative activity against human MDA-MB-231 cells after 24 hrs by MTT assay. It is filed as functional, cell-based. The procedure, abridged:
as §1
For orientation: Formazan colour is commonly taken as a measure of viable cells.

The test system of test [7] is MDA-MB-231. As to the kind of experiment: Induction of AMPKalpha phosphorylation at T172 residue in human MDA-MB-231 cells after 3 hrs by Western blotting analysis relative to control. Type of test: cell-based. The gist of the method:
(§3)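 MDA-MB-231 cells grown in DMEM/F12 (1:1) with 10% FBS, penicillin/streptomycin at 37°C, 5% CO2. Exposed to compounds over a concentration series for 3 h. Whole-cell extracts were separated by SDS–PAGE and transferred to nitrocellulose. Blots were probed with the indicated antibodies (p-AMPKα, p-Raptor, p21, β-actin) and detected by ECL. p-AMPKα was normalized to β-actin.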

Test [8] relates to MDA-MB-231. As to the kind of experiment: Activation of AMPKalpha in human MDA-MB-231 cells assessed as increase in Raptor S792 phosphorylation after 3 hrs by Western blotting analysis relative to control. It is filed as cell-based. The procedure, abridged:
as §3
(Immunoblotting shows a protein as a band on a membrane.)

Test [9] is described as follows: Activation of AMPKalpha in human MDA-MB-231 cells assessed as suppression of mTOR pathway measuring decrease in p70-S6K T389 phosphorylation at 5 to 40 uM after 3 hrs by Western blotting analysis relative to control. It is filed as cell-based.
Test [10] deals with MDA-MB-231. As to the kind of experiment: Induction of AMPKalpha-mediated up-regulation of p21 in human MDA-MB-231 cells at 5 to 40 uM after 3 hrs by Western blotting analysis relative to control. Type of test: cell-based. The procedure, abridged:
as §3

In test [11] the test system is MDA-MB-231. As to the kind of experiment: Inhibition of mammosphere formation in human MDA-MB-231 cells at 10 uM after 7 days by inverted phase-contrast microscopy. Type of test: functional. The note with it: MDA-MB-231, 168 h. The gist of the method:
as §2

In test [12] the test system is MDA-MB-231. As to the kind of experiment: Inhibition of mammosphere formation in human MDA-MB-231 cells at 20 uM after 7 days by inverted phase-contrast microscopy. Type of test: functional. To be noted: MDA-MB-231, 168 h. The gist of the method:
as §2

In test [13] the test system is MDA-MB-231. As to the kind of experiment: Cytotoxicity against human MDA-MB-231 cells assessed as CD44+high/CD24-low cells at 10 uM after 48 hrs by FACS-flow cytometry (reference value: 45%). It is filed as functional. The gist of the method: (§4)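 MDA-MB-231 cells were cultured 5 days on low-adherent plates in sphere medium. Spheres were dissociated with accutase (37°C, 5 min), reseeded and treated with compounds for 48 h. Cells were detached with 0.02% EDTA/PBS and stained with anti-CD44-FITC and anti-CD24-PE or isotype controls for 30 min at 4°C in the dark. The CD44high/CD24low fraction was measured by flow cytometry. Mean of three experiments.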

For test [14], the system named is MDA-MB-231. As to the kind of experiment: Cytotoxicity against human MDA-MB-231 cells assessed as CD44+high/CD24-low cells at 20 uM after 48 hrs by FACS-flow cytometry (reference value: 45%). Type of test: functional. The procedure, abridged:
as §4
On the technique in general: A flow cytometer gives signals particle by particle.

In test [15] the test system is MDA-MB-231. As to the kind of experiment: Cytotoxicity against human MDA-MB-231 cells assessed as CD44+high/CD24-low cells after 48 hrs by FACS-flow cytometry (reference value: 45%). Type of test: functional, cell-based. The procedure, abridged:
as §4

Broadly, the inhibition is the change of the read-out against control, counted positive when it falls. A low value points to a response near the control. In test [1], `CN(C)C(=N)NC(=N)N` [METFORMIN] gave a fold change (FC) of 6.3. Further, the outcome in test [2] was Active. Further, the inhibition at 5000 µM in test [3] is 41.4%. For the same compound, 10000 µM produced 67.6% inhibition in [4].
The compound `O=C(O[C@H]1Cc2ccccc2C[C@H]1OC(=O)c1cc(O)c(Br)c(O)c1)c1cc(O)c(Br)c(O)c1` displayed a fold change (FC) in test [5] of 13.5. Besides, the Activity entry in test [6] is “Dose-dependent effect”; in test [7], “Dose-dependent effect”; in [8], “Dose-dependent effect”; in [13], 30.5%; in [14], 18%; in test [15] it was “Dose-dependent effect”. Also, the outcome in [9] and in test [10] was Active. Moreover, in [11], 10 µM produced 45.1% inhibition. In test [12], this compound gave an inhibition at 20 µM of 66.7%.
In turn, `Nc1ccc(C(=O)O[C@H]2Cc3ccccc3C[C@H]2OC(=O)c2ccc(N)cc2)cc1` showed a fold change (FC) in [5] of 13.7. Also, the Activity entry in test [6] was “Dose-dependent effect”; in test [7] it was “Dose-dependent effect”; in [8], “Dose-dependent effect”; in [13] it was 25.6%; in test [14], 13.9%; in test [15], “Dose-dependent effect”. Moreover, the outcome in [9] and in [10] was Active. In test [11], this compound had an inhibition at 10 µM of 52.2%. This compound also showed an inhibition at 20 µM in test [12] of 73.3%.
Turning to `CC(=O)Nc1ccc(C(=O)O[C@H]2Cc3ccccc3C[C@H]2OC(=O)c2ccc(NC(C)=O)cc2)cc1`, the fold change (FC) in [5] amounted to 6.
In test [5], `O=C(O[C@H]1Cc2ccccc2C[C@H]1OC(=O)c1cc(O)cc(O)c1)c1cc(O)cc(O)c1` registered a fold change (FC) of 5.1.
Same read-out and setting: with `O=C(O[C@H]1Cc2ccccc2C[C@H]1OC(=O)c1cc(O)c(O)c(O)c1)c1cc(O)c(O)c(O)c1` the figure was 5.1.
In test [5], `O=C(O[C@@H]1Cc2c(O)cc(O)cc2O[C@@H]1c1cc(O)c(O)c(O)c1)c1cc(O)c(O)c(O)c1` [EPIGALOCATECHIN GALLATE] displayed a fold change (FC) of 3.9. In addition, the result in test [6] was Active. Further, testing at 10 µM in [11] gave an inhibition of 20.1%. The compound further returned an inhibition at 20 µM in test [12] of 51.3%.
Compound `CC(=O)Oc1cc(OC(C)=O)c2c(c1)O[C@H](c1cc(OC(C)=O)c(OC(C)=O)c(OC(C)=O)c1)[C@H](OC(=O)c1cc(OC(C)=O)c(OC(C)=O)c(OC(C)=O)c1)C2` showed a fold change (FC) in [5] of 3.9.
